ChEMBL document CHEMBL1143386, “Prodrugs of perzinfotel with improved oral bioavailability” (J Med Chem, 2009)

Tests used:
[1] = Chemical stability at pH 4.5 after 4 hrs; type: physicochemical; conditions: buffer, read-out: Stability
Outline: (§1)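 Compound at 0.01 mg/mL final in a 9:1 mix of aqueous buffer (pH 1.0, 4.5, 6.6 or 7.4) or simulated gastric fluid with acetonitrile, held at 37 °C in the autosampler. Injected every 4 h over 24 h onto C8 HPLC. Percent remaining from peak area at 304 nm, corrected by internal standard; products confirmed by LC/MS (-ESI).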

[2] = Chemical stability at pH 7.4 after 4 hrs; type: physicochemical; conditions: buffer, read-out: Stability; outline: as §1
[3] = Chemical stability in simulated gastric fluid after 4 hrs; type: physicochemical; conditions: read-out: Stability; outline: as §1
[4] = Chemical stability at pH 6.6 after 4 hrs; type: physicochemical; conditions: buffer, read-out: Stability; outline: as §1
[5] = Chemical stability at pH 1 after 4 hrs; type: physicochemical; conditions: buffer, read-out: Stability; outline: as §1
Glutamate NMDA receptor = experiment: Displacement of [3H]CGP-39653 from rat brain NMDA receptor
Outline: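 Competitive displacement of [3H]CGP-39653 at the NMDA recognition site, using rat whole-brain membranes.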

[6] = Tmax in simulated intestinal fluid assessed as formation of benzoic acid [2-(8,9-dioxo-2,6-diaza-bicyclo[5.2.0]non-1(7)-en-2-yl)-ethyl]-hydroxy-phosphinoyloxymethyl ester; type: physicochemical; conditions: simulated gi fluid
Outline: (§2)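 Compound at a final 0.01 mg/mL in 9:1 pH 8.5 buffer or simulated intestinal fluid:acetonitrile, 37 °C. HPLC injections every 4 h over 24 h, with peak area at 304 nm corrected by internal standard and identities confirmed by LC/MS. Conversion kinetics fitted to a two-step first-order model to give rate constants, half-lives and Tmax of the hemiester.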

Rattus norvegicus [7] = species on record: Rattus norvegicus; experiment: Tmax in Sprague-Dawley rat plasma assessed as formation of benzoic acid [2-(8,9-dioxo-2,6-diaza-bicyclo[5.2.0]non-1(7)-en-2-yl)-ethyl]-hydroxy-phosphinoyloxymethyl ester; type: ADME; conditions: in vitro
Outline: (§3)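 Dissolved at 0.05 mg/mL in rat plasma and incubated at 37 °C for 0–24 h. Samples quenched with acetonitrile and centrifuged; supernatant diluted and run on HPLC. Parent and conversion products quantified by peak area at 304 nm, corrected by internal standard, and confirmed by LC/MS. Kinetics fitted to a two-step first-order model.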

Rattus norvegicus [8] = species on record: Rattus norvegicus; experiment: Half life in Sprague-Dawley rat plasma assessed as formation of perzinfotel; type: ADME; outline: as §3
[9] = Half life in simulated intestinal fluid assessed as formation of perzinfotel; type: physicochemical; conditions: simulated gi fluid; outline: as §2
[10] = Half life in pH 8.5 buffer assessed as formation of perzinfotel; type: physicochemical; outline: as §2
[11] = Tmax in pH 8.5 buffer assessed as formation of benzoic acid [2-(8,9-dioxo-2,6-diaza-bicyclo[5.2.0]non-1(7)-en-2-yl)-ethyl]-hydroxy-phosphinoyloxymethyl ester; type: physicochemical; outline: as §2

remaining at 4 h [1] [%] | remaining at 4 h [2] [%] | remaining at 4 h [3] [%] | remaining at 4 h [4] [%] | remaining at 4 h [5] [%] | IC50 (Glutamate NMDA receptor) [µM] | Tmax [6] [h] | Tmax (Rattus norvegicus [7]) [h] | t1/2 (Rattus norvegicus [8]) [h] | t1/2 [9] [h] | t1/2 [10] [h] | Tmax [11] [h] | SMILES
99.4 | 94.4 | 91.6 | 95 | 89 |  |  |  |  |  |  |  | O=C(OCOP(=O)(CCN1CCCNc2c1c(=O)c2=O)OCOC(=O)C1CCCCC1)C1CCCCC1
 |  |  |  |  | 17 | 14.48 | 0.19 | 0.87 | > 24 | > 24 | 9.14 | O=C(OCOP(=O)(O)CCN1CCCNc2c1c(=O)c2=O)c1ccccc1
